Measurements reported in ChEMBL document CHEMBL4808192, “Synthesis and biological evaluation of novel imidazo[1,2-a]pyridine-oxadiazole hybrids as anti-proliferative agents: Study of microtubule polymerization inhibition and DNA binding” (Bioorg Med Chem, 2021).
Values belong to the compound of their own block, whether it stands above or below them. Active and inactive are the calls of the source. The rule behind the calls is not given here.

Assays:
A549 [1] = assay: Antiproliferative activity against human A549 cells assessed as reduction in cell viability incubated for 48 hrs by MTT assay; format: functional, cell-based; conditions: A549, 48 h
Method in brief: (§1)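 Cells grown in medium with 10% FBS and 1% antibiotic-antimycotic at 37 °C, passaged at 80–90% confluence with 0.25% trypsin/1 mM EDTA. Seeded at 1000–4000 cells/well and grown overnight. Medium was then replaced and compounds added at various concentrations for 48 h. MTT (0.5 mg/mL) was added for 4 h at 37 °C, formazan dissolved in DMSO and absorbance read at 570 nm. IC50 is the 50% inhibitory concentration.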

DU-145 = assay: Antiproliferative activity against human DU-145 cells assessed as reduction in cell viability incubated for 48 hrs by MTT assay; format: functional, cell-based; conditions: DU-145, 48 h; method in brief: as §1
PC-3 = assay: Antiproliferative activity against human PC-3 cells assessed as reduction in cell viability incubated for 48 hrs by MTT assay; format: functional, cell-based; conditions: PC-3, 48 h; method in brief: as §1
Calf thymus DNA [2] = assay: Binding affinity to calf thymus DNA assessed as decrease in positive peak intensity at compound:DNA concentration ratio of 1:1 to 1:2 by CD spectroscopy; conditions: Bos taurus
Method in brief: (§2)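 Circular dichroism of CT-DNA (10 × 10^-6 M) in 100 mM Tris-HCl pH 7.0 at 25 °C. Spectra taken from 220 to 320 nm at CT-DNA:compound molar ratios of 1:0, 1:1 and 1:2. Each spectrum is the average of three scans.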

A549 [3] = assay: Induction of apoptosis in human A549 cells assessed as viable cells at 2.8 uM measured after 48 hrs by Annexin V-FITC/Propidium iodide staining based flowcytometry analysis (reference value: 83.1%); format: functional; conditions: read-out: Activity
A549 [4] = assay: Cell cycle arrest in human A549 cells assessed as accumulation of cells at subG1 phase at 2.8 uM measured after 48 hrs by propidium iodide staining based FACS cytometry analysis (reference value: 4.2%); format: functional
Calf thymus DNA [5] = assay: Binding affinity to calf thymus DNA assessed as hyperchromicity at 10 uM measured every 5 mins by UV-Vis spectroscopic analysis; conditions: Bos taurus
Method in brief: (§3)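 UV–Vis titration at 25 °C in a 1 cm quartz cuvette. Compound at about 10 μM (1 mM stock in 1:1 DMSO:water). CT-DNA (1 mM stock in 100 mM Tris-HCl pH 7.0) added about 0.5 μM at a time until the band was unchanged over five successive additions. Spectra recorded from 200 to 400 nm.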

Sus scrofa [6] = species: Sus scrofa; assay: Inhibition of pig brain tubulin polymerization at 8 uM incubated for 1 hr by fluorescence based analysis relative to control; format: tissue-based
Method in brief: (§4)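 Cell-free fluorescence kit assay with porcine brain tubulin (2 mg/mL) in 80 mM PIPES pH 6.9, 2.0 mM MgCl2, 0.5 mM EGTA, 1.0 mM GTP and glycerol. Compound tested at 0.5, 1, 2, 4 and 8 μM, with a DMSO vehicle and a 3 μM podophyllotoxin reference. Polymerization followed at excitation 360/emission 440 nm for 1 h at 37 °C. Inhibition taken relative to vehicle; IC50 is the concentration giving 50% inhibition of assembly.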

Calf thymus DNA [7] = assay: Binding affinity to calf thymus DNA measured every 5 mins by UV-Vis spectroscopic analysis; design: species or system Bos taurus; method in brief: as §3
HEK293 [8] = assay: Cell cycle arrest in human HEK293 cells assessed as accumulation of cells at G2/M phase at 2.8 uM measured after 48 hrs by propidium iodide staining based FACS cytometry analysis (reference value: 16.1%); conditions: hek293, 48 h
Calf thymus DNA [9] = assay: Binding affinity to calf thymus DNA assessed as increase in viscosity at 15 uM by Ostwald viscometric analysis; conditions: Bos taurus
Method in brief: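 Ostwald viscometer in a 25 °C water bath. CT-DNA (150 μM, in 100 mM Tris-HCl pH 7.0) was measured alone, then after mixing with compound at 15 μM. EtBr and Hoechst 33342 complexes with CT-DNA served as controls.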

A549 [10] = assay: Cell cycle arrest in human A549 cells assessed as accumulation of cells at G2/M phase at 2.8 uM measured after 48 hrs by propidium iodide staining based FACS cytometry analysis (reference value: 10.1%); format: functional
Tubulin (Homo sapiens) = Tubulin (Homo sapiens) (UniProt P68371+Q9H4B7+P0DPH7+P68366+Q13509+Q71U36+P04350+Q3ZCM7+P07437+P68363+Q9BQE3+Q6PEY2+Q13885+Q9BVA1+Q9BUF5); assay: Inhibition of tubulin polymerization in human A549 cells assessed as disruption of microtubule network at IC50 measured after 48 hrs by confocal microscopic analysis; format: cell-based
HEK293 [11] = assay: Cell cycle arrest in human HEK293 cells assessed as accumulation of cells at G0/G1 phase at 2.8 uM measured after 48 hrs by propidium iodide staining based FACS cytometry analysis (reference value: 64.1%); conditions: hek293, 48 h
[12] = Selectivity index, ratio of IC50 for human HEK293 cells to IC50 for human A549 cells assessed as reduction in cell viability measured after 48 hrs by MTT assay; format: toxicity; conditions: HEK293 cells versus A549 cells, read-out: Ratio IC50
[13] = (§5) Inhibition of pig brain tubulin polymerization incubated for 1 hr by fluorescence based analysis; format: tissue-based, Sus scrofa; method in brief: as §4
Sus scrofa [14] = species: Sus scrofa; assay: as §5; format: tissue-based; method in brief: as §4
[15] = Selectivity index, ratio of IC50 for human HEK293 cells to IC50 for human DU-145 cells assessed as reduction in cell viability measured after 48 hrs by MTT assay
HEK293 [16] = assay: Cell cycle arrest in human HEK293 cells assessed as accumulation of cells at S phase at 2.8 uM measured after 48 hrs by propidium iodide staining based FACS cytometry analysis (reference value: 18.8%); conditions: hek293, 48 h
HEK293 [17] = assay: Cytotoxicity against human HEK293 cells assessed as reduction in cell viability incubated for 48 hrs by MTT assay; format: cell-based; conditions: HEK293, 48 h; method in brief: as §1
Sus scrofa [18] = species: Sus scrofa; assay: Inhibition of pig brain tubulin polymerization at 4 uM incubated for 1 hr by fluorescence based analysis relative to control; format: tissue-based; method in brief: as §4
Sus scrofa [19] = species: Sus scrofa; assay: Inhibition of pig brain tubulin polymerization at 1 uM incubated for 1 hr by fluorescence based analysis relative to control; format: tissue-based; method in brief: as §4
A549 [20] = assay: Cell cycle arrest in human A549 cells assessed as accumulation of cells at S phase at 2.8 uM measured after 48 hrs by propidium iodide staining based FACS cytometry analysis (reference value: 12.7%); format: functional
Calf thymus DNA [21] = assay: Binding affinity to calf thymus DNA assessed as emission spectra at 360 nm at 10 uM measured every 5 mins by fluorescence titration analysis; conditions: Bos taurus
Method in brief: (§6)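 Fluorescence titration at 25 °C in a 1 cm quartz cuvette. Compound held at 10 μM while CT-DNA was added about 0.5 μM per step. Excitation 250 nm, emission scanned 300–500 nm with the peak followed at 360 nm. Each spectrum is the average of three scans. Cuvettes washed with water and about 0.1 N nitric acid between runs.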

Sus scrofa [22] = species: Sus scrofa; assay: Inhibition of pig brain tubulin polymerization at 0.5 uM incubated for 1 hr by fluorescence based analysis relative to control; format: tissue-based; method in brief: as §4
Sus scrofa [23] = species: Sus scrofa; assay: Inhibition of pig brain tubulin polymerization at 2 uM incubated for 1 hr by fluorescence based analysis relative to control; format: tissue-based; method in brief: as §4
A549 [24] = assay: Cell cycle arrest in human A549 cells assessed as accumulation of cells at G0/G1 phase at 2.8 uM measured after 48 hrs by propidium iodide staining based FACS cytometry analysis (reference value: 73%); format: functional
Calf thymus DNA [25] = assay: Binding affinity to calf thymus DNA assessed as decrease in negative peak intensity at compound:DNA concentration ratio of 1:1 to 1:2 by CD spectroscopy; conditions: Bos taurus; method in brief: as §2
Calf thymus DNA [26] = assay: Binding affinity to calf thymus DNA assessed as absorption peak between 310 and 312 nm at 10 uM measured every 5 mins by UV-Vis spectroscopic analysis; conditions: Bos taurus; method in brief: as §3
HEK293 [27] = assay: Cell cycle arrest in human HEK293 cells assessed as accumulation of cells at sub-G1 phase at 2.8 uM measured after 48 hrs by propidium iodide staining based FACS cytometry analysis (reference value: 1%); conditions: hek293, 48 h
[28] = Induction of apoptosis in human HEK293 cells assessed as viable cells at 2.8 uM measured after 48 hrs by Annexin V-FITC/Propidium iodide staining based flowcytometry analysis (reference value: 80.2%); format: cell-based; conditions: read-out: Activity
[29] = Selectivity index, ratio of IC50 for human HEK293 cells to IC50 for human PC-3 cells assessed as reduction in cell viability measured after 48 hrs by MTT assay; format: toxicity; conditions: HEK293 cells versus PC-3 cells, read-out: Ratio IC50
A549 [30] = assay: Induction of apoptosis in human A549 cells assessed as pre and post apoptotic cells at 2.8 uM measured after 48 hrs by Annexin V-FITC/Propidium iodide staining based flowcytometry analysis (reference value: 0.1%); format: functional
HEK293 [31] = assay: Induction of apoptosis in human HEK293 cells assessed as pre and post apoptotic cells at 2.8 uM measured after 48 hrs by Annexin V-FITC/Propidium iodide staining based flowcytometry analysis (reference value: 0.2%); format: cell-based; conditions: hek293, 48 h
Calf thymus DNA [32] = assay: Binding affinity to calf thymus DNA assessed as hypochromicity at 10 uM measured every 5 mins by fluorescence titration analysis; conditions: Bos taurus; method in brief: as §6

SMILES: Cc1cc(Br)c2nc(-c3nnc(-c4ccc(Cl)cc4)o3)cn2c1
IC50 (A549 [1]): 43.5 µM
IC50 (DU-145): 46 µM
IC50 (PC-3): 42 µM

SMILES: COc1cc(-c2nnc(-c3cn4ccccc4n3)o2)cc(OC)c1OC
Activity (Calf thymus DNA [2]): Active
viability at 2.8 µM (A549 [3]): 4.3%
Activity (A549 [4]): 1.3%
Activity (Calf thymus DNA [5]): Active
inhibition (Sus scrofa [6]): 81.2%
Kd (Calf thymus DNA [7]): 42 nM
IC50 (A549 [1]): 2.8 µM
Activity (HEK293 [8]): 15.7%
Activity (Calf thymus DNA [9]): Active
Activity (A549 [10]): 17.1%
inhibition (Tubulin (Homo sapiens)): Active
Activity (HEK293 [11]): 63.2%
selectivity ratio at 48 h [12]: 29
IC50 [13]: 3.45 µM
inhibition (Sus scrofa [14]): Dose-Dependent Effect
Ratio IC50 [15]: 19.7
Activity (HEK293 [16]): 18.8%
IC50 (HEK293 [17]): 89 µM
inhibition (Sus scrofa [18]): 60.1%
inhibition (Sus scrofa [19]): 11.5%
Activity (A549 [20]): 6.9%
Activity (Calf thymus DNA [21]): Active
inhibition (Sus scrofa [22]): 4.6%
inhibition (Sus scrofa [23]): 21.7%
Activity (A549 [24]): 74.5%
Activity (Calf thymus DNA [25]): Active
Activity (Calf thymus DNA [26]): Active
IC50 (DU-145): 4.5 µM
Activity (HEK293 [27]): 2.1%
IC50 (PC-3): 3.5 µM
viability at 48 h, 2.8 µM [28]: 18.5%
selectivity ratio at 48 h [29]: 25.4
Activity (A549 [30]): 86.5%
Activity (HEK293 [31]): 74.5%
Activity (Calf thymus DNA [32]): Active

SMILES: Cc1cc(Br)c2nc(-c3nnc(-c4ccc(Br)cc4)o3)cn2c1
IC50 (A549 [1]): 23.4 µM
IC50 (DU-145): 22.3 µM
IC50 (PC-3): 24.5 µM

SMILES: COc1ccc(-c2nnc(-c3cn4ccccc4n3)o2)cc1
IC50 (A549 [1]): 11.9 µM
IC50 (DU-145): 12.9 µM
IC50 (PC-3): 13.4 µM

SMILES: Cc1cccn2cc(-c3nnc(-c4ccccc4)o3)nc12
IC50 (A549 [1]): 23.4 µM
IC50 (DU-145): 21.8 µM
IC50 (PC-3): 22.8 µM

Further compounds by falling IC50 (A549 [1]), results first:

IC50 (A549 [1]): 32.4 µM
IC50 (DU-145): 32.8 µM
IC50 (PC-3): 33.7 µM
SMILES: Clc1ccc(-c2nnc(-c3cn4ccccc4n3)o2)cc1

IC50 (A549 [1]): 23.4 µM
IC50 (DU-145): 23.4 µM
IC50 (PC-3): 22.2 µM
SMILES: c1ccc(-c2nnc(-c3cn4ccccc4n3)o2)cc1

IC50 (A549 [1]): 14.5 µM
IC50 (DU-145): 18.9 µM
IC50 (PC-3): 17.8 µM
SMILES: Cc1cc(Br)c2nc(-c3nnc(-c4ccccc4)o3)cn2c1
